In brackets after ≈: the same amount, converted by molar mass. Activity calls are given as the source filed them. The rule behind the calls is not given here.
Legend:
Format in all cases: functional
[1] = tested on: Mycobacterium tuberculosis; assay: Antimycobacterial activity against Mycobacterium tuberculosis H37Rv after 45 days
Outline: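 Canetti proportion method. Compound in DMSO is added to Löwenstein–Jensen egg medium before coagulation (30 min, 85 °C), tested at three levels plus a lower one where needed. Tubes are inoculated with H37Rv at 10⁵ cells/ml and incubated 45 days at 37 °C. Colony counts versus drug-free control give percentage inhibition.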

[2] = tested on: Bacillus subtilis; assay: Antibacterial activity against Bacillus subtilis ATCC 6633 at 50 mg/ml after 24 hrs by agar diffusion test; conditions: for zone of inhibition at 50000 µg/mL: ATCC 6633, 24 h, read-out: DIZ
Outline: (§1)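 Agar diffusion: wells in agar filled with […] DMSO solution of compound at various concentrations; diameter of clear zone around application point measured. Bacteria grown 24 h at 37 °C on nutrient agar. Compounds first screened at 50 mg/ml; those active then tested at lower concentrations. Bracketed value = lowest concentration (mg/ml) giving zone >11 mm, reported only if activity retained at ≤1.25 mg/ml.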

[3] = tested on: Bacillus; assay: Antibacterial activity against Bacillus idosus B 241 at 50 mg/ml after 24 hrs by agar diffusion test; conditions: for zone of inhibition at 50000 µg/mL: B 241, 24 h, read-out: DIZ; outline: as §1
[4] = tested on: Priestia megaterium; assay: Antibacterial activity against Bacillus megaterium NRRL 1353895 at 50 mg/ml after 24 hrs by agar diffusion test; conditions: for zone of inhibition at 50000 µg/mL: NRRL 1353895, 24 h, read-out: DIZ; outline: as §1
[5] = tested on: Bacillus mycoides; assay: Antibacterial activity against Bacillus mycoides DSMZ 274 at 50 mg/ml after 24 hrs by agar diffusion test; conditions: for zone of inhibition at 50000 µg/mL: DSMZ 274, 24 h, read-out: DIZ; outline: as §1
[6] = tested on: Bacillus cereus; assay: Antibacterial activity against Bacillus cereus ATCC 11778 at 50 mg/ml after 24 hrs by agar diffusion test; conditions: for zone of inhibition at 50000 µg/mL: ATCC 11778, 24 h, read-out: DIZ; outline: as §1
[7] = tested on: Acinetobacter johnsonii; assay: Antibacterial activity against Acinetobacter johnsonii ATCC 17909 at 50 mg/ml after 24 hrs by agar diffusion test; conditions: for zone of inhibition at 50000 µg/mL: ATCC 17909, 24 h, read-out: DIZ; outline: as §1
[8] = tested on: Staphylococcus aureus; assay: Antibacterial activity against Staphylococcus aureus NRRL B 313 at 50 mg/ml after 24 hrs by agar diffusion test; conditions: for zone of inhibition at 50000 µg/mL: NRRL B 313, 24 h, read-out: DIZ
Outline: (§2)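 Agar diffusion: bacteria grown 24 h at 37 °C on nutrient agar. Wells in the agar are filled with […] of compound solution in DMSO at various concentrations. The diameter of the clear zone around the application point is measured. Bracketed values give the lowest concentration (mg/ml) that produces a zone >11 mm. A first screen is run at 50 mg/ml.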

[9] = tested on: Micrococcus luteus; assay: Antibacterial activity against Sarcina lutea ATCC 9341 at 50 mg/ml after 24 hrs by agar diffusion test; conditions: for zone of inhibition at 50000 µg/mL: ATCC 9341, 24 h, read-out: DIZ; outline: as §2
[10] = tested on: Micrococcus luteus; assay: Antibacterial activity against Micrococcus luteus ATCC 9631 at 50 mg/ml after 24 hrs by agar diffusion test; conditions: for zone of inhibition at 50000 µg/mL: ATCC 9631, 24 h, read-out: DIZ; outline: as §1
[11] = tested on: Escherichia coli; assay: Antibacterial activity against Escherichia coli ATCC 8739 at 50 mg/ml after 24 hrs by agar diffusion test; conditions: for zone of inhibition at 50000 µg/mL: ATCC 8739, 24 h, read-out: DIZ; outline: as §1
[12] = tested on: Candida tropicalis; assay: Antifungal activity against Candida tropicalis ATCC 20336 at 50 mg/ml after 72 hrs by agar diffusion test; conditions: for zone of inhibition at 50000 µg/mL: ATCC 20336, 72 h, read-out: DIZ
Outline: (§3)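 Agar diffusion: yeasts grown on yeast peptone dextrose agar and fungi on potato dextrose agar. Wells are filled with […] of compound solution in DMSO at various concentrations, and the clear-zone diameter is measured. Bracketed values give the lowest concentration (mg/ml) that produces a zone >11 mm. A first screen is run at 50 mg/ml.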

[13] = tested on: Saccharomyces cerevisiae; assay: Antifungal activity against Saccharomyces cerevisiae ATCC 9763 at 50 mg/ml after 72 hrs by agar diffusion test; conditions: for zone of inhibition at 50000 µg/mL: ATCC 9763, 72 h, read-out: DIZ; outline: as §3
[14] = tested on: Penicillium chrysogenum; assay: Antifungal activity against Penicillium chrysogenum CECT 2802 at 50 mg/ml after 72 hrs by agar diffusion test; conditions: for zone of inhibition at 50000 µg/mL: CECT 2802, 72 h, read-out: DIZ; outline: as §3

Structure (SMILES) | MIC [1] | diameter of the inhibition zone (DIZ) [2] | zone of inhibition at 50000 µg/mL [3] | diameter of the inhibition zone (DIZ) [4] | diameter of the inhibition zone (DIZ) [5] | diameter of the inhibition zone (DIZ) [6] | zone of inhibition at 50000 µg/mL [7] | diameter of the inhibition zone (DIZ) [8] | diameter of the inhibition zone (DIZ) [9] | diameter of the inhibition zone (DIZ) [10] | diameter of the inhibition zone (DIZ) [11] | diameter of the inhibition zone (DIZ) [12] | diameter of the inhibition zone (DIZ) [13] | diameter of the inhibition zone (DIZ) [14] | zone of inhibition at 50000 µg/mL [4] | zone of inhibition at 50000 µg/mL [5] | zone of inhibition at 50000 µg/mL [6] | zone of inhibition at 50000 µg/mL [9] | diameter of the inhibition zone (DIZ) [3] | diameter of the inhibition zone (DIZ) [7] | further results
CC[C@H](CO)n1cnc2ccccc2c1=O | 22.9 µM (≈ 5 µg/mL) | inactive | 14 mm | inactive | inactive | inactive | 14 mm | inactive | inactive | inactive | inactive | inactive | inactive | inactive | – | – | – | – | – | – | –
CC[C@H](CO)NCc1ccnc2ccccc12 | 21.7 µM (≈ 5 µg/mL) | – | 12 mm | – | – | – | 13 mm | – | – | – | – | – | – | – | 11 mm | 16 mm | 13 mm | 13 mm | – | – | zone of inhibition at 50000 µg/mL [2]: 10 mm; zone of inhibition at 50000 µg/mL [8]: 14 mm; zone of inhibition at 50000 µg/mL [10]: 10 mm; zone of inhibition at 50000 µg/mL [11]: 20 mm; zone of inhibition at 50000 µg/mL [14]: 20 mm
CC[C@H](CO)NCc1ccc2ccc3cccc4ccc1c2c34 | 16.5 µM (≈ 5 µg/mL) | – | 30 mm | – | – | – | 14 mm | – | – | – | inactive | – | – | – | 13 mm | 15 mm | 14 mm | 13 mm | – | – | zone of inhibition at 50000 µg/mL [2]: 14 mm; zone of inhibition at 50000 µg/mL [8]: 13 mm; zone of inhibition at 50000 µg/mL [10]: 14 mm; zone of inhibition at 50000 µg/mL [12]: 40 mm; zone of inhibition at 50000 µg/mL [13]: 35 mm; zone of inhibition at 50000 µg/mL [14]: 14 mm
CC[C@H](CO)N1C(=O)c2cccc3c(Br)ccc(c23)C1=O | > 14.4 µM | inactive | – | inactive | inactive | – | – | inactive | – | inactive | – | inactive | inactive | inactive | – | – | – | – | inactive | inactive | –
CC[C@H](CO)NC(=O)Nc1cccc2ccccc12 | > 19.4 µM | inactive | – | inactive | inactive | inactive | – | inactive | inactive | inactive | inactive | inactive | inactive | inactive | – | – | – | – | inactive | inactive | –
CC[C@H](CO)NCc1ccccc1OC | > 23.9 µM | – | 15 mm | – | – | – | 10 mm | – | – | – | inactive | inactive | – | inactive | 11 mm | 11 mm | 13 mm | – | – | – | zone of inhibition at 50000 µg/mL [2]: 10 mm; zone of inhibition at 50000 µg/mL [8]: 10 mm; zone of inhibition at 50000 µg/mL [10]: 11 mm; zone of inhibition at 50000 µg/mL [13]: 16 mm
CC[C@H](CO)NC(=O)c1ccccc1Br | > 18.4 µM | inactive | – | inactive | inactive | inactive | – | inactive | inactive | inactive | – | inactive | inactive | inactive | – | – | – | – | inactive | inactive | –
CC[C@H](CO)NS(=O)(=O)c1ccc(NC(C)=O)cc1 | > 17.5 µM | inactive | – | inactive | inactive | inactive | – | inactive | inactive | inactive | inactive | inactive | inactive | – | – | – | – | – | inactive | inactive | –
CC[C@H](CO)N(Cc1cc2c(cc1Cl)OCO2)Cc1cc2c(cc1Cl)OCO2 | > 11.7 µM | inactive | – | – | inactive | inactive | – | inactive | – | – | inactive | inactive | inactive | inactive | 10 mm | – | – | 10 mm | inactive | inactive | –
CC[C@H](CO)NC(=S)Nc1ccccc1 | > 22.3 µM | inactive | – | – | – | – | 12 mm | inactive | – | – | – | – | – | – | 13 mm | 12 mm | 14 mm | 12 mm | inactive | – | zone of inhibition at 50000 µg/mL [10]: 12 mm; zone of inhibition at 50000 µg/mL [11]: 16 mm; zone of inhibition at 50000 µg/mL [12]: 16 mm; zone of inhibition at 50000 µg/mL [13]: 15 mm

From ChEMBL document CHEMBL1932986, “Synthesis and in vitro antimycobacterial activity of compounds derived from (R)- and (S)-2-amino-1-butanol - The crucial role of the configuration” (Eur J Med Chem, 2012)
